Test results: ChEMBL document CHEMBL2046305, “Discovery of selective menaquinone biosynthesis inhibitors against Mycobacterium tuberculosis” (J Med Chem, 2012)
Converted amounts (≈) assume the structure as drawn. The source made the active and inactive calls. The rule behind the calls is not given here.

Tests used:
[1] = tested on: Staphylococcus aureus; assay: Inhibition of Staphylococcus aureus MenA using [3H]farnesyl and DHNA as substrate at 100 uM after 2 hrs
How it was run: (§1)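 Membrane fraction from mid-log cultures in 7H9/OADC, washed in saline, sonicated in MOPS pH 8/sucrose/MgCl2/2-mercaptoethanol buffer, spun 15,000 g then 200,000 g; the fraction was the enzyme source. DHNA (500 μM stock), MgCl2, 0.1% CHAPS, Tris pH 8, farnesyl diphosphate (200 μM stock) and inhibitor, 2 h at 37 °C. Quenched with 0.1 M AcOH/MeOH, extracted with hexanes, DMMK measured.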

[2] = tested on: Mycobacterium tuberculosis; assay: Inhibition of Mycobacterium tuberculosis MenA using [3H]farnesyl and DHNA as substrate at 100 uM after 2 hrs; how it was run: as §1
[3] = Inhibition of Mycobacterium tuberculosis MenA using [3H]farnesyl and DHNA as substrate after 2 hrs; how it was run: as §1
[4] = tested on: Staphylococcus aureus; assay: Antibacterial activity against Staphylococcus aureus Seattle 1945 ATCC 25923 by agar plate diffusion method; type: functional
[5] = tested on: Mycobacterium tuberculosis; assay: Antibacterial activity against Mycobacterium tuberculosis H37Rv ATCC 27294 by microplate alamar blue assay; type: functional
How it was run: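 Colorimetric microplate assay run under aerobic conditions; growth scored by the colour change of resazurin. Compounds showing at least 90% inhibition in a preliminary screen were retested at lower concentrations to give the MIC.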

[6] = tested on: Mycobacterium tuberculosis; assay: Antibacterial activity against non-replicating Mycobacterium tuberculosis H37Rv ATCC 27294 by low oxygen recovery assay; type: functional
[7] = tested on: Escherichia coli; assay: Growth inhibition of Escherichia coli Seattle ATCC 25922 at 5 to 10 ug/ml by microplate alamar blue assay; type: functional, organism-based
[8] = tested on: Escherichia coli; assay: Growth inhibition of Escherichia coli Seattle ATCC 25922 at 5 to 10 ug/ml by microplate alamar blue assay in presence of 50 uM VK2; type: functional, organism-based
How it was run: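 E. coli grown with inhibitor under anaerobic conditions; rescue tested by supplementing with menaquinone (VK2, 50 μM).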

Row | SMILES | inhibition [1] | inhibition [2] | IC50 [3] | MIC [4] | MIC [5] | MIC [6] | growth inhibition (GI) [7] | growth inhibition (GI) [8]
1 | CCCCCCC[C@H](O)c1cccc(CN2CCC(COc3ccc(/C(=N\OC)c4ccc(Cl)cc4)c(Cl)c3)CC2)c1 | inactive | Active | 20 µM | > 60 µg/mL | 12.5 µg/mL (≈ 20.4 µM) | 5.54 µg/mL (≈ 9.06 µM) | Active | inactive
2 | NNC(=O)c1ccncc1 [ISONIAZID] |  |  |  |  | 0.03 µg/mL (≈ 0.219 µM) | > 128 µg/mL |  | 
3 | CCCCCCC[C@@H](O)c1cccc(CN2CCC(COc3ccc(C(=O)c4ccc(Cl)cc4)c(Cl)c3)CC2)c1 | inactive | Active | 15 µM | > 60 µg/mL | 12.5 µg/mL (≈ 21.5 µM) | 1.46 µg/mL (≈ 2.51 µM) | Active | inactive
4 | CCCCCC[C@@H](O)CN1CCC(COc2cccc(C(=O)c3ccc(Cl)cc3)c2)CC1 | inactive | Active | 9 µM | > 60 µg/mL | 6.2 µg/mL (≈ 13.5 µM) | 5.59 µg/mL (≈ 12.2 µM) | Active | inactive
5 | CCCC[C@@H](O)CN1CCC(COc2ccc(C(=O)c3ccc(Cl)cc3)c(Cl)c2)CC1 | inactive | Active | 7.5 µM | > 60 µg/mL | 6.25 µg/mL (≈ 13.5 µM) | 2.85 µg/mL (≈ 6.14 µM) | Active | inactive
6 | CCCCCCC[C@H](OC(N)=O)c1cccc(CN2CCC(COc3cccc(C(=O)c4ccc(Cl)cc4)c3)CC2)c1 | inactive | Active | 20 µM | > 60 µg/mL | 12.5 µg/mL (≈ 21.1 µM) | 4.93 µg/mL (≈ 8.34 µM) | Active | inactive
7 | CCCCCC[C@@H](CN1CCC(COc2cccc(C(=O)c3ccc(Cl)cc3)c2)CC1)OC(N)=O | inactive | Active | 9 µM | > 60 µg/mL | 12.5 µg/mL (≈ 24.9 µM) | 2.94 µg/mL (≈ 5.87 µM) | Active | inactive
8 | COc1ccc(CCN[C@H](CO)c2cccc(COc3cccc(C(=O)c4ccc(Cl)cc4)c3)c2)cc1 | inactive | Active | 17 µM | > 60 µg/mL | 12.5 µg/mL (≈ 24.2 µM) | 3 µg/mL (≈ 5.81 µM) | Active | inactive
9 | CCCCCC[C@@H](CN1CCC(COc2ccc(/C(=N\OC)c3ccc(Cl)cc3)c(Cl)c2)CC1)OC(N)=O | inactive | Active | 1.5 µM | > 60 µg/mL | 1.5 µg/mL (≈ 2.66 µM) | 1.4 µg/mL (≈ 2.48 µM) | Active | inactive
10 | CCCCCCC[C@@H](OC(N)=O)c1cccc(CN2CCC(COc3ccc(C(=O)c4ccc(Cl)cc4)c(Cl)c3)CC2)c1 | inactive | Active | 20 µM | > 60 µg/mL | 12.5 µg/mL (≈ 20 µM) | 4.93 µg/mL (≈ 7.88 µM) | Active | inactive
11 | CCCCCC[C@H](O)CN1CCC(COc2cccc(C(=O)c3ccc(Cl)cc3)c2)CC1 | inactive | Active | 16 µM | > 60 µg/mL | 12.5 µg/mL (≈ 27.3 µM) | 4.91 µg/mL (≈ 10.7 µM) | Active | inactive
